Screens from PubChem.
PostGolgi yeast = growth inhibition of a yeast mutant, post-Golgi transport screen; post-Golgi transport phenotypic cell assay; 98,000 tested, 0.9% active; AID 739; inhibition, % at 10 µM;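 further: yeast cells grown in 1536-well plates; yeast grown about 18 h at 30C before absorbance read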
Ecoli tolC = growth inhibitors of E. coli BW25113 tolC mutant. OD615. growth inhibition, % at 10 µM (by protocol). 65,000 tested, 2.2% active. AID 573;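 active means growth inhibition at or above a cutoff equal to the mean over every tested compound plus 3 SD, cut at about 60% in these data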;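 further: growth measured after 20 h incubation at 37 °C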
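Test system: E. coli BW25113 ΔtolC::kan bacteria | Medium: Kanamycin-containing LB broth (50 µg/mL) | Dosing: One dose of 10 µM final | Times: 20 h incubation with compound, 37 °C | Detection: Optical density read at 615 nm | Read-out basis: Percent growth inhibition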
EphB4 ephrin blk = blocks human EphB4 binding to ephrin-B2 | EphB4 LBD / TNYL-RAW-Alexa532 peptide, fluorescence polarization | 97,000 tested, 0.15% active | P54760 | inhibition, % at 7 µM | AID 720;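 active means inhibition above the screen-wide mean inhibition plus 3 SD, cut at about 15% in these data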;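 further: 0% = DMSO wells and 100% = excess unlabeled TNYL-RAW peptide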
Ecoli WT expand = E. coli BW25113 growth inhibition, expanded screen | OD600 absorbance | 98,000 tested, 0.15% active | growth inhibition, % at 100 µM;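 active means growth inhibition above about 50% at one test dose, limit read from the data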;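 further: growth measured after 20 h incubation at 37 °C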
PostGolgi ctrl = growth of the yeast control strain, post-Golgi counter-screen; inhibition, % at 10 µM; 98,000 tested, 5% active; efflux-deficient yeast background strain, growth absorbance A615, 16 h
Active calls of the source: *. An excerpt weighted towards active compounds, which were near 6% of everything screened. Unless noted, no stated cut-off is given here; in the data, active means inhibition above about 30%; inactive means the rest.

O=C(COC(=O)C12CC3CC(CC(C3)C1)C2)NCCc1ccccc1 was read as PostGolgi yeast -2, EphB4 ephrin blk 2, Ecoli WT expand 2 and PostGolgi ctrl 40*.
FC(F)(F)c1ccc(N2CCN(c3cc(-c4ccccc4)nc4ncnn34)CC2)nc1 was read as PostGolgi yeast 11, Ecoli tolC 41, EphB4 ephrin blk 1, Ecoli WT expand 9 and PostGolgi ctrl 57*.
For CC(C)c1cc(NCC2CCCO2)n2c(nc3ccccc32)c1C#N (centres undefined) the results were PostGolgi yeast -6, EphB4 ephrin blk -2, Ecoli WT expand 4 and PostGolgi ctrl 4.
`CC(=O)Nc1sc2c(c1C(c1cccs1)N1CCOCC1)CCCC2` (centres undefined) gave PostGolgi yeast 3, Ecoli tolC -13, EphB4 ephrin blk -8, Ecoli WT expand -6 and PostGolgi ctrl 42*.
Screening Oc1ccccc1-c1cc(-c2ccco2)[nH]n1 returned PostGolgi yeast 1, EphB4 ephrin blk -12, Ecoli WT expand 17 and PostGolgi ctrl 30*.
Screening CC1Cc2ccccc2N1C(=O)CN1CCC(n2nnc3cc(C(F)(F)F)ccc32)CC1 (centres undefined) returned PostGolgi yeast 2, EphB4 ephrin blk 2, Ecoli WT expand 3 and PostGolgi ctrl 15.
COc1cc(C(=S)N2CCCC2)cc(OC)c1O was read as PostGolgi yeast 4, EphB4 ephrin blk -2, Ecoli WT expand 0 and PostGolgi ctrl 8.
Screening CC1CCN(S(=O)(=O)c2ccc3c(c2)oc(=O)n3CC(=O)N2CCc3ccccc3C2)CC1 returned PostGolgi yeast -13, EphB4 ephrin blk -1, Ecoli WT expand -11 and PostGolgi ctrl -2.
For Cc1c(CCO)c(=O)[nH]n1C(=O)c1ccc(F)cc1 the results were PostGolgi yeast -3, EphB4 ephrin blk 3, Ecoli WT expand 5 and PostGolgi ctrl -8.
CCCNc1nc(N)nc(-c2cc(Cl)ccc2OC)n1 was read as PostGolgi yeast 2, EphB4 ephrin blk -1, Ecoli WT expand 6 and PostGolgi ctrl 14.
Screening Cc1cccc(-n2ncc3c(NCc4cccs4)ncnc32)c1 returned PostGolgi yeast 6, Ecoli tolC 26, EphB4 ephrin blk -3, Ecoli WT expand -2 and PostGolgi ctrl 42*.
O=C(CN(Cc1ccco1)C(=O)c1ccccc1)Nc1ccc(Cl)c(Cl)c1 was read as PostGolgi yeast -8, EphB4 ephrin blk -9, Ecoli WT expand -5 and PostGolgi ctrl 39*.
For Cc1ccc(C2CC(c3ccccc3)=NN2C(=S)Nc2ccccc2)o1 (centres undefined) the results were PostGolgi yeast 29, EphB4 ephrin blk 2, Ecoli WT expand -8 and PostGolgi ctrl 14.
COc1ccc(S(=O)(=O)N2CCC(NC(=O)OCc3c(Cl)cccc3Cl)CC2)cc1 was read as PostGolgi yeast -12, EphB4 ephrin blk 3, Ecoli WT expand -7 and PostGolgi ctrl 32*.
`C1=C(CCNC2=NCCCCC2)CCCC1` gave PostGolgi yeast -2, Ecoli tolC -13, EphB4 ephrin blk 2, Ecoli WT expand 5 and PostGolgi ctrl 32*.
`Cc1ccc(N/C=C(/C#N)c2ccsc2)cc1C` gave PostGolgi yeast -2, EphB4 ephrin blk 8, Ecoli WT expand -3 and PostGolgi ctrl 39*.
O=C(O)c1cnc(-c2ccccc2)nc1Sc1ccc(Cl)cc1Cl was read as PostGolgi yeast -4, EphB4 ephrin blk 0, Ecoli WT expand -10 and PostGolgi ctrl 30.
Screening CCSc1nnnn1-c1ccccc1 returned PostGolgi yeast -3, EphB4 ephrin blk 3, Ecoli WT expand 3 and PostGolgi ctrl -7.
`COC(=O)c1ccccc1NC(=O)N1c2ccccc2CC1C` (centres undefined) gave PostGolgi yeast -3, Ecoli tolC 95*, EphB4 ephrin blk -4, Ecoli WT expand -1 and PostGolgi ctrl 48*.
`CCOc1ncccc1C(=O)OCc1cc(=O)n2c(n1)sc1ccccc12` gave Ecoli tolC 0.
For Cc1cc(C(=O)N2CCOCC2)n(-c2ccccc2)n1 the results were PostGolgi yeast -2, Ecoli tolC 2, EphB4 ephrin blk -1, Ecoli WT expand 2 and PostGolgi ctrl -10.
COc1ccc(C(C)NC(=O)c2ccccc2)cc1 (centres undefined) was read as PostGolgi yeast 7, EphB4 ephrin blk 16*, Ecoli WT expand -5 and PostGolgi ctrl -2.
For COC(=O)c1ccc(COC(=O)CCc2nc(-c3ccccc3)c(-c3ccccc3)o2)cc1 the results were PostGolgi yeast -11, EphB4 ephrin blk -1, Ecoli WT expand -9 and PostGolgi ctrl 10.
For COc1cccc(N2CCN(Cc3ccsc3)CC2)c1 the results were PostGolgi yeast 3, EphB4 ephrin blk -1, Ecoli WT expand 15 and PostGolgi ctrl -5.
`CCC(C(=O)NC(C)(C)C)N(C(=O)Cn1nnc(-c2ccccc2F)n1)c1cccc2c1CCCC2` (centres undefined) gave PostGolgi yeast 4, EphB4 ephrin blk -6, Ecoli WT expand 6 and PostGolgi ctrl 1.
For CCC(C)Oc1nc2ccccc2nc1NS(=O)(=O)c1ccccc1 (centres undefined) the results were PostGolgi yeast -5, EphB4 ephrin blk -10, Ecoli WT expand -1 and PostGolgi ctrl 31*.
For CCn1c(CSc2nc3ccccc3[nH]2)nc2cc(C(=O)O)ccc21 the results were PostGolgi yeast -4, EphB4 ephrin blk 4, Ecoli WT expand 3 and PostGolgi ctrl 0.
CC1CCN(C(=O)CCc2ccc(S(=O)(=O)NC(C)C)cc2)CC1 was read as PostGolgi yeast -1, EphB4 ephrin blk 5, Ecoli WT expand -7 and PostGolgi ctrl 16.
Cc1sc2ncnc(N3CCN(CCOc4ccc(Cl)cc4)CC3)c2c1C was read as PostGolgi yeast -5, EphB4 ephrin blk -13, Ecoli WT expand -19 and PostGolgi ctrl 35*.
O=C1CSC(=Nc2cc(Cl)ccc2Cl)N1 was read as PostGolgi yeast 0, Ecoli tolC -3, EphB4 ephrin blk 3, Ecoli WT expand -7 and PostGolgi ctrl 14.
CCOC(=O)N1CCN(C(=O)c2cn(CC)c3cc(N4CCN(C)CC4)c(F)cc3c2=O)CC1 was read as PostGolgi yeast 5, Ecoli tolC 16, Ecoli WT expand 100* and PostGolgi ctrl 2.
O=S(=O)(NCCSc1ccccc1)c1cccs1 was read as PostGolgi yeast 11, Ecoli tolC 18, EphB4 ephrin blk -1, Ecoli WT expand 9 and PostGolgi ctrl 4.
Screening Cn1c(=O)n(Cc2ccccc2)c(=O)c2c1nc1n2CCCN1CCc1ccccc1 returned PostGolgi yeast -2, EphB4 ephrin blk -11, Ecoli WT expand -20 and PostGolgi ctrl 27.
`COc1ccc(CNC(=O)c2cc(-c3ccccc3OC)on2)cc1` gave PostGolgi yeast 1, Ecoli tolC 69*, EphB4 ephrin blk -8, Ecoli WT expand -2 and PostGolgi ctrl 16.
For COc1ccc(C(=O)N(C(C)C)C(C)C)c(OC)c1 the results were PostGolgi yeast -4, EphB4 ephrin blk 1, Ecoli WT expand 1 and PostGolgi ctrl 2.
